# According to ChEMBL document CHEMBL1138329, “Pharmacokinetic/pharmacodynamic model-guided identification of hypoxia-selective 1,2,4-benzotriazine 1,4-dioxides with antitumor activity: the role of extravascular transport” (J Med Chem, 2007):
# pIC50: −log10 of the molar value.
# Columns and labels:
# HT-29 [1] = experiment: Cytotoxicity against human HT29 cells under hypoxic conditions after 4 hrs; format: functional, cell-based; settings: HT-29, 4 h
# SiHa [2] = experiment: Ratio of IC50 for SiHa cells under oxic conditions to hypoxic conditions after 4 hrs; format: functional, Homo sapiens
# HT-29 [3] = experiment: Effect on human HT29 cells under hypoxic conditions assessed as drug level causing 10% clonogenic survival; format: functional
# Outline: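 HT29 suspensions (1 or 2 × 10^6 cells/mL) in serum-free medium were stirred under 5% CO2/95% N2 for 90 min. Drug was added from deoxygenated DMSO stock at a level giving about 10% survival at 1 h, and samples were taken up to 3 h. Clonogenic survival (14 days, methylene blue) was fitted with the HPLC concentration–time data, and the 10% survival exposure was interpolated.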
# HT-29 [4] = experiment: Ratio of IC50 for HT29 cells under oxic conditions to hypoxic conditions after 4 hrs; format: functional, Homo sapiens
# HT-29 [5] = experiment: Antitumor activity against human HT29 cells implanted in CD1 mouse assessed as clonogenic survival at 562 umol/kg, ip after 18 hrs relative to control; format: functional
# Outline: (§1)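 HT29 xenografts in CD-1 homozygous nude mice; single i.p. dose of drug alone, formulated as the HCl salt in 0.9% saline, 5% DMSO/saline or lactate buffer (pH 4.0). Tumors excised 18 h later, dissociated to single-cell suspensions and plated. Clonogens/g of tumor counted; surviving fraction = treated/control clonogens/g.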
# [6] = AUC in CD1 mouse at 562 umol/kg, ip; format: ADME, organism-based; settings: plasma
# Outline: (§2)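 Single i.p. dose to CD-1 homozygous nude mice, drug as HCl salt in 0.9% saline, 5% DMSO/saline or lactate buffer (pH 4.0). Plasma total drug measured by HPLC at 75 or 100% of MTD (MTD from 1.33-fold dose steps, 6 mice). Noncompartmental analysis gave AUC, Cmax and t1/2.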
# [7] = Half life in CD1 mouse at 562 umol/kg, ip; format: ADME, organism-based; settings: in vivo; outline: as §2
# SiHa [8] = experiment: Cytotoxicity against human SiHa cells under hypoxic conditions after 4 hrs; format: functional, cell-based
# [9] = Solubility in culture medium in presence of 5% fetal calf serum; format: physicochemical; settings: culture medium with 5% fetal calf serum
# HT-29 [10] = experiment: Antitumor activity against human HT29 cells implanted in CD1 mouse at 562 umol/kg, ip administered 5 mins after irradiation by excision assay relative to radiation alone; format: functional
# Outline: (§3)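 Hypoxic-cell excision assay in HT29 xenografts in CD-1 homozygous nude mice. Mice received 20 Gy γ radiation to sterilize oxic tumor cells, then a single i.p. drug dose (HCl salt in saline, 5% DMSO/saline or pH 4.0 lactate buffer) 5 min later. Tumors excised at 18 h and plated for clonogens/g. Log cell kill = log(clonogens/g, radiation only) − log(clonogens/g, radiation plus drug).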
# Mus musculus = experiment: Toxicity in ip dosed CD1 mouse; format: organism-based; settings: in vivo
# Outline: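 MTD in CD-1 homozygous nude mice after single i.p. doses (HCl salts in saline, 5% DMSO/saline or lactate buffer pH 4.0), escalated in 1.33-fold increments. MTD taken as the highest dose causing no death, no body weight loss >15% and no other severe morbidity in any of 6 mice.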
# [11] = Half life in CD1 mouse at 421 umol/kg, ip; format: ADME, organism-based; settings: in vivo; outline: as §2
# [12] = Cmax in CD1 mouse at 421 umol/kg, ip; format: ADME, organism-based; set-up: dose 421 umol/kg, route intraperitoneal; settings: in vivo; outline: as §2
# [13] = AUC in CD1 mouse at 421 umol/kg, ip; format: ADME, organism-based; settings: plasma; outline: as §2
# HT-29 [14] = experiment: Diffusion coefficient, D in HT29 multicellular layers; format: ADME, cell-based; settings: human
# Outline: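 HT29 multicellular layers were grown 3 days on collagen-coated Teflon membranes, equilibrated 60 min under 95% O2/5% CO2 at 37 °C, then placed in a diffusion chamber. Donor and receiver were sampled up to 5 h and assayed by HPLC. D came from fitting both profiles to a Fickian model with membrane and MCL in series, corrected by support-only Ds.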
# [15] = Half life in CD1 mouse at 1000 umol/kg, ip; format: ADME, organism-based; settings: in vivo; outline: as §2
# HT-29 [16] = experiment: Antitumor activity against human HT29 cells implanted in CD1 mouse at 1000 umol/kg, ip administered 5 mins after irradiation by excision assay relative to radiation alone; format: functional; outline: as §3
# HT-29 [17] = experiment: Antitumor activity against human HT29 cells implanted in CD1 mouse assessed as clonogenic survival at 1000 umol/kg, ip after 18 hrs relative to control; format: functional; outline: as §1
# [18] = Cmax in CD1 mouse at 1000 umol/kg, ip; format: ADME, organism-based; set-up: dose 1000 umol/kg, route intraperitoneal; settings: in vivo; outline: as §2
# [19] = AUC in CD1 mouse at 1000 umol/kg, ip; format: ADME, organism-based; settings: plasma; outline: as §2
# [20] = Cmax in CD1 mouse at 133 umol/kg, ip; format: ADME, organism-based; set-up: dose 133 umol/kg, route intraperitoneal; settings: in vivo; outline: as §2
# HT-29 [21] = experiment: Antitumor activity against human HT29 cells implanted in CD1 mouse at 133 umol/kg, ip administered 5 mins after irradiation by excision assay relative to radiation alone; format: functional; outline: as §3
# [22] = AUC in CD1 mouse at 133 umol/kg, ip; format: ADME, organism-based; settings: plasma; outline: as §2
# HT-29 [23] = experiment: Antitumor activity against human HT29 cells implanted in CD1 mouse assessed as clonogenic survival at 133 umol/kg, ip after 18 hrs relative to control; format: functional; outline: as §1
# [24] = AUC in CD1 mouse at 237 umol/kg, ip; format: ADME, organism-based; settings: plasma; outline: as §2
# [25] = Half life in CD1 mouse at 237 umol/kg, ip; format: ADME, organism-based; settings: in vivo; outline: as §2
# [26] = Cmax in CD1 mouse at 237 umol/kg, ip; format: ADME, organism-based; set-up: dose 237 umol/kg, route intraperitoneal; settings: in vivo; outline: as §2
# [27] = AUC in CD1 mouse at 750 umol/kg, ip; format: ADME, organism-based; settings: plasma; outline: as §2
# [28] = Half life in CD1 mouse at 750 umol/kg, ip; format: ADME, organism-based; settings: in vivo; outline: as §2
# HT-29 [29] = experiment: Antitumor activity against human HT29 cells implanted in CD1 mouse assessed as clonogenic survival at 750 umol/kg, ip after 18 hrs relative to control; format: functional; outline: as §1
# HT-29 [30] = experiment: Antitumor activity against human HT29 cells implanted in CD1 mouse at 750 umol/kg, ip administered 5 mins after irradiation by excision assay relative to radiation alone; format: functional; outline: as §3
# [31] = Cmax in CD1 mouse at 750 umol/kg, ip; format: ADME, organism-based; set-up: dose 750 umol/kg, route intraperitoneal; settings: in vivo; outline: as §2
SMILES,pIC50 (HT-29 [1]),Ratio IC50 (SiHa [2]),Activity (HT-29 [3]) [µM·h],Ratio IC50 (HT-29 [4]),pIC50 (SiHa [8]),solubility [9] [mM],MTD (Mus musculus),D (HT-29 [14]) [cm²/s],further results
COCCOc1ccc2c(c1)[n+]([O-])c(NCCN(C)C)n[n+]2[O-],5.30,401,51.8,117,5.80,> 51,1330 µM/g,–,LCK (HT-29 [5]): -0.08; AUC [6]: 257 µM·h; half-life [7]: 44.9 min; LCK (HT-29 [10]): 0.3
Cc1ccc2c(c1)[n+]([O-])c(NCCN1C(C)CCCC1C)n[n+]2[O-] (stereo not drawn),5.55,159,15.4,126,6.10,48,421 µmol/kg,9.45e-07,half-life [11]: 19.1 min; Cmax [12]: 19.6 µM; AUC [13]: 18.3 µM·h
COc1ccc2c(c1)[n+]([O-])c(NCCN(C)C)n[n+]2[O-],5.11,232,26.1,89,5.54,46,1000 µmol/kg,2.32e-07,half-life [15]: 51.5 min; LCK (HT-29 [16]): 1.84; LCK (HT-29 [17]): 0.15; Cmax [18]: 157 µM; AUC [19]: 240 µM·h
Nc1n[n+]([O-])c2ccccc2[n+]1[O-] [TIRAPAZAMINE],5.29,–,24.3,–,5.60,8.9,178 µmol/kg,4.04e-07,Cmax [20]: 61.7 µM; LCK (HT-29 [21]): 0.59; AUC [22]: 49.2 µM·h; LCK (HT-29 [23]): 0.15
CN(C)CCNc1n[n+]([O-])c2ccc(OCC3CC3)cc2[n+]1[O-],5.42,101,45.1,35,5.68,43,750 µM/g,–,half-life [15]: 33.9 min; LCK (HT-29 [16]): -0.06; LCK (HT-29 [17]): -0.14; AUC [19]: 51.3 µM·h
CCOc1ccc2c(c1)[n+]([O-])c(NCCN1CCCCC1)n[n+]2[O-],5.66,169,36.3,116,5.77,> 49,316 µmol/kg,–,AUC [24]: 10.7 µM·h; half-life [25]: 40.1 min; Cmax [26]: 9.8 µM
CCc1ccc2c(c1)[n+]([O-])c(NCCCN1CCOCC1)n[n+]2[O-],4.98,66,56.5,>36,5.25,55,1000 µmol/kg,–,AUC [27]: 94.8 µM·h; half-life [28]: 24.9 min; LCK (HT-29 [29]): 0.13; LCK (HT-29 [30]): 0.82; Cmax [31]: 139 µM
